The source made the active and inactive calls. The rule behind the calls is not given here.
Experiments:
Trypanosoma cruzi [1] = experiment: Antitrypanosomal activity against Trypanosoma cruzi Y infected in CD4+ T-lymphocyte knockout C57BL/6 mouse assessed as reactivation of parasite in mouse at 20 mg/kg/day, po administered twice daily for 20 consecutive days measured 60 days post infection; assay type: functional, organism-based
How it was run: (§1)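 Ip infection was 5,000 Y-strain blood trypomastigotes. From 4 dpi mice got 20 mg/kg/day orally in two daily doses (2% methylcellulose/0.5% Tween 80) for 20 days. Fresh tail blood was examined microscopically, daily from 4–16 dpi and every other day to 60 dpi. Reactivation was scored as return of patent parasitemia after treatment. Parasitemia curves were compared by Mann-Whitney.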

Trypanosoma cruzi [2] = experiment: Antitrypanosomal activity against Trypanosoma cruzi Y infected in CD8+ T-lymphocyte knockout C57BL/6 mouse assessed as mean survival time at 100 mg/kg/day, po administered once daily for 20 consecutive days measured 60 days post infection; assay type: functional
How it was run: (§2)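 Mice were infected ip with 5,000 blood trypomastigotes of the Y strain, kept by serial passage in Swiss-Webster mice. From 4 dpi they got 100 mg/kg/day orally once daily for 20 consecutive days, dissolved in water with gum arabic. Survival was followed to 60 dpi, with mean survival time and survival rate taken. Untreated and vehicle-treated infected mice served as controls. Rates compared by chi-square with Bonferroni.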

Trypanosoma cruzi [3] = experiment: Antitrypanosomal activity against Trypanosoma cruzi Y infected in CD8+ T-lymphocyte knockout C57BL/6 mouse assessed as occurrence of subpatent level of parasitemia at 20 mg/kg/day, po administered twice daily for 20 consecutive days measured 60 days post infection; assay type: functional, organism-based; how it was run: as §1
Trypanosoma cruzi [4] = experiment: Antitrypanosomal activity against Trypanosoma cruzi Y infected in B-lymphocyte knockout C57BL/6 mouse assessed as number of mouse with reactivation of infection at 100 mg/kg/day, po administered once daily for 20 consecutive days measured 22 days post infection; assay type: functional, organism-based
How it was run: (§3)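 Ip infection was 5,000 Y-strain blood trypomastigotes. Oral dosing at 100 mg/kg/day, once daily in gum arabic water, ran from 4 dpi for 20 days. Parasitemia was read by microscopy of fresh tail blood, daily from 4–16 dpi, then every other day to 60 dpi. Reactivation was scored as patent parasitemia returning after treatment ended.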

Trypanosoma cruzi [5] = experiment: Antitrypanosomal activity against Trypanosoma cruzi Y infected in B-lymphocyte knockout C57BL/6 mouse assessed as increase in survival of mouse at 100 mg/kg/day, po administered once daily for 20 consecutive days measured 60 days post infection; assay type: functional; details: 1440 h; how it was run: as §2
Trypanosoma cruzi [6] = experiment: Antitrypanosomal activity against Trypanosoma cruzi Y infected in C57BL/6 mouse assessed as increase in survival of mouse at 100 mg/kg/day, po administered once daily for 20 consecutive days measured 60 days post infection; assay type: functional; details: 1440 h; how it was run: as §2
Trypanosoma cruzi [7] = experiment: Antitrypanosomal activity against Trypanosoma cruzi Y infected in CD8+ T-lymphocyte knockout C57BL/6 mouse assessed as occurrence of low level of circulating parasites at 100 mg/kg/day, po administered once daily for 20 consecutive days measured 15 days after the end of treatment
Trypanosoma cruzi [8] = experiment: Antitrypanosomal activity against Trypanosoma cruzi Y infected in C57BL/6 mouse assessed as mean survival time at 100 mg/kg/day, po administered once daily for 20 consecutive days measured 60 days post infection; assay type: functional; how it was run: as §2
Trypanosoma cruzi [9] = experiment: Antitrypanosomal activity against Trypanosoma cruzi Y infected in B-lymphocyte knockout C57BL/6 mouse assessed as cure rate in mouse at 100 mg/kg/day, po administered once daily for 20 consecutive days measured 60 days post infection; assay type: functional
How it was run: (§4)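 Mice infected ip with 5,000 blood trypomastigotes (Y strain kept by serial passage in Swiss-Webster mice). Oral dosing started day 4 post-infection and ran 20 consecutive days, drug dissolved in water with gum arabic. Fresh tail blood was examined microscopically daily days 4–16, then every other day to day 60. Parasitemia-negative mice were bled at day 60 by orbital sinus, 0.5 ml into two tubes of LIT medium, 28°C for 30–60 days, then examined microscopically. Cure meant negative fresh blood plus negative hemoculture. Rates were compared by chi-square with Bonferroni.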

Trypanosoma cruzi [10] = experiment: Antitrypanosomal activity against Trypanosoma cruzi Y infected in CD8+ T-lymphocyte knockout C57BL/6 mouse assessed as increase in survival of mouse at 100 mg/kg/day, po administered once daily for 20 consecutive days measured 60 days post infection; assay type: functional; details: 1440 h; how it was run: as §2
Trypanosoma cruzi [11] = experiment: Antitrypanosomal activity against Trypanosoma cruzi Y infected in CD4+ T-lymphocyte knockout C57BL/6 mouse assessed as occurrence of subpatent parasitemia level in mouse at 20 mg/kg/day, po administered twice daily for 20 consecutive days measured 4 to 24 days post infection; assay type: functional, organism-based; how it was run: as §1
Trypanosoma cruzi [12] = experiment: Antitrypanosomal activity against Trypanosoma cruzi Y infected in CD4+ T-lymphocyte knockout C57BL/6 mouse assessed as cure rate in mouse at 100 mg/kg/day, po administered once daily for 20 consecutive days measured 60 days post infection; assay type: functional; how it was run: as §4
Trypanosoma cruzi [13] = experiment: Antitrypanosomal activity against Trypanosoma cruzi Y infected in CD4+ T-lymphocyte knockout C57BL/6 mouse assessed as reactivation of parasite in mouse at 100 mg/kg/day, po administered once daily for 20 consecutive days measured 11 days post infection; assay type: functional, organism-based; how it was run: as §3
Trypanosoma cruzi [14] = experiment: Antitrypanosomal activity against Trypanosoma cruzi Y infected in CD8+ T-lymphocyte knockout C57BL/6 mouse assessed as number of mouse with reactivated parasite at 100 mg/kg/day, po administered once daily for 20 consecutive days measured 60 days post infection; assay type: functional
How it was run: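 Mice infected ip with 5,000 Y-strain blood trypomastigotes. From day 4 they were given drug orally in water with gum arabic for 20 days. Reactivation was scored as reappearance of circulating parasites after treatment ended, seen by microscopy of fresh tail blood. Sampling was daily from day 4 to 16 and then every other day up to day 60.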

Trypanosoma cruzi [15] = experiment: Antitrypanosomal activity against Trypanosoma cruzi Y infected in CD8+ T-lymphocyte knockout C57BL/6 mouse assessed as cure rate in mouse at 100 mg/kg/day, po administered once daily for 20 consecutive days measured 60 days post infection; assay type: functional; how it was run: as §4
Trypanosoma cruzi [16] = experiment: Antitrypanosomal activity against Trypanosoma cruzi Y infected in CD8+ T-lymphocyte knockout C57BL/6 mouse assessed as occurrence of subpatent level of parasitemia at 100 mg/kg/day, po administered once daily for 20 consecutive days measured 60 days post infection; assay type: functional, organism-based; how it was run: as §3
Trypanosoma cruzi [17] = experiment: Antitrypanosomal activity against Trypanosoma cruzi Y infected in CD4+ T-lymphocyte knockout C57BL/6 mouse assessed as increase in survival of mouse at 100 mg/kg/day, po administered once daily for 20 consecutive days measured 60 days post infection; assay type: functional; details: 1440 h; how it was run: as §2
Trypanosoma cruzi [18] = experiment: Antitrypanosomal activity against Trypanosoma cruzi Y infected in B-lymphocyte knockout C57BL/6 mouse assessed as mean survival time at 100 mg/kg/day, po administered once daily for 20 consecutive days measured 60 days post infection; assay type: functional; how it was run: as §2
Trypanosoma cruzi [19] = experiment: Antitrypanosomal activity against Trypanosoma cruzi Y infected in CD4+ T-lymphocyte knockout C57BL/6 mouse assessed as occurrence of subpatent parasitemia level in mouse at 100 mg/kg/day, po administered once daily for 20 consecutive days measured 4 to 24 days post infection; assay type: functional, organism-based; how it was run: as §3
Trypanosoma cruzi [20] = experiment: Antitrypanosomal activity against Trypanosoma cruzi Y infected in CD4+ T-lymphocyte knockout C57BL/6 mouse assessed as reactivation of parasite in mouse at 100 mg/kg/day, po administered once daily for 20 consecutive days measured 60 days post infection; assay type: functional, organism-based; how it was run: as §3
Trypanosoma cruzi [21] = experiment: Antitrypanosomal activity against Trypanosoma cruzi Y infected in CD4+ T-lymphocyte knockout C57BL/6 mouse assessed as mean survival time at 100 mg/kg/day, po administered once daily for 20 consecutive days measured 60 days post infection; assay type: functional; how it was run: as §2
Trypanosoma cruzi [22] = experiment: Antitrypanosomal activity against Trypanosoma cruzi Y infected in C57BL/6 mouse assessed as cure rate in mouse at 100 mg/kg/day, po administered once daily for 20 consecutive days measured 60 days post infection; assay type: functional; how it was run: as §4

## O=C(Cn1ccnc1[N+](=O)[O-])NCc1ccccc1 [BENZNIDAZOLE]
Trypanosoma cruzi [1]
  Activity: inactive
Trypanosoma cruzi [2]
  MST: 58.8 days
Trypanosoma cruzi [3]
  Activity: Active
Trypanosoma cruzi [4]
  Activity: inactive
Trypanosoma cruzi [5]
  survival at 100 mg/kg/day: 67%
Trypanosoma cruzi [6]
  survival at 100 mg/kg/day: 100%
Trypanosoma cruzi [7]
  Activity: Active
Trypanosoma cruzi [8]
  MST: >60 days
Trypanosoma cruzi [9]
  Activity: 22%
Trypanosoma cruzi [10]
  survival at 100 mg/kg/day: 86%
Trypanosoma cruzi [11]
  Activity: Active
Trypanosoma cruzi [12]
  Activity: 0%
Trypanosoma cruzi [13]
  Activity: inactive
Trypanosoma cruzi [14]
  Activity: 22%
Trypanosoma cruzi [15]
  Activity: 66%
Trypanosoma cruzi [16]
  Activity: Active
Trypanosoma cruzi [17]
  survival at 100 mg/kg/day: 6%
Trypanosoma cruzi [18]
  MST: 59.3 days
Trypanosoma cruzi [19]
  Activity: Active
Trypanosoma cruzi [20]
  Activity: inactive
Trypanosoma cruzi [21]
  MST: 53.7 days
Trypanosoma cruzi [22]
  Activity: 86%
